Data reported in ChEMBL document CHEMBL5346953, “Dual Piperidine-Based Histamine H3 and Sigma-1 Receptor Ligands in the Treatment of Nociceptive and Neuropathic Pain” (J Med Chem, 2023).
Calls of active or inactive are those of the source.

Legend:
[1] = system: Mus musculus; test: Analgesic activity in CCI-induced neuropathic pain mouse model assessed as effect on spinal response at 5 mg/kg,ip administration measured after 40 mins by tail flick test; assay type: functional, organism-based
Method in brief: (§1)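 CCI mice tested 14 days after sciatic nerve injury. Groups received i.p. vehicle or drug at 5, 10 or 15 mg/kg. Baselines were taken before injection, with n = 7–8 per group. Read-outs were von Frey (ipsilateral and contralateral paw) at 30, 90 and 180 min, cold plate at 35, 95 and 185 min, and tail flick at 40, 100 and 190 min. Values are %MPE (mean ± SEM), analysed by one-way ANOVA with Bonferroni post hoc.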

[2] = system: Mus musculus; test: Analgesic activity in CCI-induced neuropathic pain mouse model assessed as effect on thermal stimuli at 5 mg/kg,ip administration measured after 185 mins by cold plate test; assay type: functional, organism-based; method in brief: as §1
[3] = Neurotoxicity against mouse assessed as reduction in spontaneous locomotor activity at 30 mg/kg,ip observed after 30 mins of administration; assay type: toxicity, organism-based; conditions: in vivo, 0.5 h
Method in brief: (§2)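 Spontaneous locomotor activity was recorded in mice after i.p. dosing at 15 or 30 mg/kg, compared with vehicle, as a test of sedation. Analysis was one-way ANOVA. […]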

[4] = system: Mus musculus; test: Analgesic activity in CCI-induced neuropathic pain mouse model assessed as increase in contralateral paw withdrawal threshold at 10 mg/kg,ip administration measured after 90 mins by von frey test; assay type: functional, organism-based; method in brief: as §1
[5] = system: Mus musculus; test: Antiallodynic activity against oxaliplatin-induced peripheral neuropathy mouse model assessed as increase in pain threshold baseline at late phase at 5 mg/kg,ip followed by oxaliplatin treatment measured after 7 days by von frey test; assay type: functional; conditions: time 7 day
Method in brief: (§3)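 Mice with oxaliplatin-induced neuropathy were given the drug as a single dose at 5, 10 or 15 mg/kg. Tactile allodynia was measured by von Frey 3 h (early phase) and 7 days (late phase) after neuropathy induction. Thresholds are expressed relative to each group's pre-oxaliplatin baseline.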

[6] = system: Mus musculus; test: Analgesic activity in CCI-induced neuropathic pain mouse model assessed as effect on withdrawal threshold at 15 mg/kg,ip administration measured after 30 mins by von frey test; assay type: functional, organism-based; method in brief: as §1
[7] = system: Mus musculus; test: Effect in loperamide-induced antinociception mouse assessed as increase in struggle response latency at ip administration; assay type: functional, organism-based
[8] = system: Mus musculus; test: Antiallodynic activity against oxaliplatin-induced peripheral neuropathy mouse model assessed as increase in pain threshold baseline at early phase at 5 mg/kg,ip followed by oxaliplatin treatment measured after 3 hrs by von frey test; assay type: functional; method in brief: as §3
[9] = system: Mus musculus; test: Antiallodynic activity against oxaliplatin-induced peripheral neuropathy mouse model assessed as increase in pain threshold baseline at late phase at 15 mg/kg,ip followed by oxaliplatin treatment measured after 7 days by von frey test; assay type: functional; conditions: time 7 day; method in brief: as §3
[10] = system: Mus musculus; test: Analgesic activity in CCI-induced neuropathic pain mouse model assessed as effect on spinal response at 10 mg/kg,ip administration measured after 40 mins by tail flick test; assay type: functional, organism-based; method in brief: as §1
[11] = Neurotoxicity against mouse assessed as reduction in spontaneous locomotor activity at 15 mg/kg,ip observed after 30 mins of administration; assay type: toxicity, organism-based; conditions: in vivo, 0.5 h; method in brief: as §2
[12] = system: Mus musculus; test: Anti-hyperalgesic activity in CCI-induced neuropathic pain mouse model assessed as effect on thermal stimuli at 5 to 15 mg/kg,ip administration measured after 95 mins by cold plate test; assay type: functional, organism-based; conditions: dose 5-15 mg/kg; method in brief: as §1
[13] = system: Mus musculus; test: Analgesic activity in CCI-induced neuropathic pain mouse model assessed as effect on thermal stimuli at 10 mg/kg,ip administration measured after 185 mins by cold plate test; assay type: functional, organism-based; method in brief: as §1
[14] = system: Mus musculus; test: Analgesic activity in CCI-induced neuropathic pain mouse model assessed as effect on withdrawal threshold at 15 mg/kg,ip administration measured after 180 mins by von frey test; assay type: functional, organism-based; method in brief: as §1
[15] = system: Mus musculus; test: Analgesic activity in CCI-induced neuropathic pain mouse model assessed as effect on thermal stimuli at 5 to 15 mg/kg,ip administration measured after 35 mins by cold plate test; assay type: functional, organism-based; conditions: dose 5-15 mg/kg; method in brief: as §1
[16] = system: Mus musculus; test: Analgesic activity in CCI-induced neuropathic pain mouse model assessed as increase in mechanical paw withdrawal threshold at 10 mg/kg,ip administration measured after 180 mins by von frey test; assay type: functional, organism-based; method in brief: as §1
[17] = system: Mus musculus; test: Analgesic activity in CCI-induced neuropathic pain mouse model assessed as increase in mechanical paw withdrawal threshold at 10 mg/kg,ip administration measured after 90 mins by von frey test; assay type: functional, organism-based; method in brief: as §1
[18] = system: Mus musculus; test: Analgesic activity in CCI-induced neuropathic pain mouse model assessed as effect on spinal response at 10 mg/kg,ip administration measured after 100 mins by tail flick test; assay type: functional, organism-based; method in brief: as §1
[19] = system: Mus musculus; test: Analgesic activity in CCI-induced neuropathic pain mouse model assessed as effect on tactile allodynia at 10 mg/kg,ip administration measured after 30 to 180 mins by von frey test; assay type: functional, organism-based; conditions: time lower 30.0 min, time upper […]; method in brief: as §1
[20] = system: Mus musculus; test: Analgesic activity in CCI-induced neuropathic pain mouse model assessed as increase in mechanical paw withdrawal threshold at 10 mg/kg,ip administration measured after 30 mins by von frey test; assay type: functional, organism-based; method in brief: as §1
[21] = system: Mus musculus; test: Antiallodynic activity against oxaliplatin-induced peripheral neuropathy mouse model assessed as increase in pain threshold baseline at early phase at 10 mg/kg,ip followed by oxaliplatin treatment measured after 3 hrs by von frey test; assay type: functional; method in brief: as §3
[22] = system: Mus musculus; test: Antiallodynic activity against oxaliplatin-induced peripheral neuropathy mouse model assessed as increase in pain threshold baseline at late phase at 10 mg/kg,ip followed by oxaliplatin treatment measured after 7 days by von frey test; assay type: functional; conditions: time 7 day; method in brief: as §3
[23] = biological target: T1, Histamine H3 receptor (Homo sapiens, UniProt Q9Y5N1); test: Inhibition of recombinant human histamine H3 receptor stably expressed in HEK293 cells assessed as increase in cAMP accumulation in presence of forskolin incubated for 30 mins by TR-FRET LANCE assay; assay type: functional, cell-based
[24] = system: Mus musculus; test: Analgesic activity in CCI-induced neuropathic pain mouse model assessed as effect on tactile allodynia at 5 mg/kg,ip administration measured after 30 to 180 mins by von frey test; assay type: functional, organism-based; conditions: time lower 30.0 min, time upper […]; method in brief: as §1
[25] = system: Mus musculus; test: Analgesic activity in CCI-induced neuropathic pain mouse model assessed as effect on spinal response at 10 mg/kg,ip administration measured after 190 mins by tail flick test; assay type: functional, organism-based; method in brief: as §1
[26] = Neurotoxicity against mouse assessed as impairment of motor coordination at 15 mg/kg,ip administration at 24 rpm by rotarod test; assay type: toxicity, organism-based; conditions: in vivo
Method in brief: (§4)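 Mice received 15 mg/kg i.p. or vehicle. Motor coordination was then measured as time on the rotarod, at 18 and 24 rpm, with a maximum of 60 s.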

[27] = system: Mus musculus; test: Antiallodynic activity against oxaliplatin-induced peripheral neuropathy mouse model assessed as increase in pain threshold baseline at late phase at 5 mg/kg,ip administrated in presence of oxaliplatin measured after 7 days by von frey test; assay type: functional, organism-based; conditions: time 7.0 day; method in brief: as §3
[28] = system: Mus musculus; test: Antinociceptive activity in Capsaicin-induced nociceptive mouse model assessed as reduction in biting behavior at 10 to 30 mg/kg,ip administration followed by capsaicin treatment; assay type: functional, organism-based; conditions: dose 10-30 mg/kg
Method in brief: (§5)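 Capsaicin was injected intraplantarly into mice pretreated with 10, 15 or 30 mg/kg, with 1% Tween 80 as vehicle. Licking/biting time was scored for 5 min after injection, with 8–10 mice per group, as mean ± SEM. Analysis was one-way ANOVA with Dunnett's test. ED50 was estimated from the dose–response.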

[29] = system: Mus musculus; test: Analgesic activity in CCI-induced neuropathic pain mouse model assessed as effect on withdrawal threshold at 15 mg/kg,ip administration measured after 90 mins by von frey test; assay type: functional, organism-based; method in brief: as §1
[30] = system: Mus musculus; test: Antinociceptive activity in Capsaicin-induced nociceptive mouse model assessed as reduction in paw licking at 10 to 30 mg/kg,ip administration followed by capsaicin treatment; assay type: functional, organism-based; conditions: dose 10-30 mg/kg; method in brief: as §5
[31] = system: Mus musculus; test: Analgesic activity in CCI-induced neuropathic pain mouse model assessed as increase in mechanical paw withdrawal threshold at 5 mg/kg,ip administration measured after 30 mins by von frey test; assay type: functional, organism-based; method in brief: as §1
[32] = system: Mus musculus; test: Antinociceptive activity in loperamide-induced mouse assessed as increase in struggle response latency struggle response latency at 25 ug,ip administration in presence of PRE-084; assay type: functional, organism-based; conditions: dose 25.0 µg
[33] = Neurotoxicity against mouse assessed as impairment of motor coordination at 15 mg/kg,ip administration at 18 rpm by rotarod test; assay type: toxicity, organism-based; conditions: in vivo; method in brief: as §4
[34] = system: Mus musculus; test: Antinociceptive activity in mouse assessed as effect on struggle response latency at 25 ug,ip administration; assay type: functional, organism-based; conditions: dose 25.0 µg
[35] = system: Mus musculus; test: Antinociceptive activity in loperamide-induced mouse assessed as increase in struggle response latency struggle response latency at 25 ug,ip administration in presence of naloxone-methiodide; assay type: functional, organism-based; conditions: dose 25.0 µg
[36] = Neurotoxicity against mouse assessed as effect in spontaneous locomotor activity by measuring effective dose at ip administration observed after 30 mins; assay type: toxicity, organism-based; conditions: in vivo, 0.5 h; method in brief: as §2
[37] = system: Mus musculus; test: Antiallodynic activity against oxaliplatin-induced peripheral neuropathy mouse model assessed as increase in pain threshold baseline at early phase at 15 mg/kg,ip followed by oxaliplatin treatment measured after 3 hrs by von frey test; assay type: functional; method in brief: as §3
[38] = system: Mus musculus; test: Antinociceptive activity in mouse assessed as effect on struggle response latency at 100 ug,ip administration; assay type: functional, organism-based; conditions: dose 100.0 µg
[39] = system: Mus musculus; test: Antinociceptive activity in loperamide-induced mouse assessed as increase in struggle response latency struggle response latency at 100 ug,ip administration in presence of PRE-084; assay type: functional, organism-based; conditions: dose 100.0 µg
[40] = system: Mus musculus; test: Antinociceptive activity in loperamide-induced mouse assessed as increase in struggle response latency struggle response latency at 100 ug,ip administration in presence of naloxone-methiodide; assay type: functional, organism-based; conditions: dose 100.0 µg
[41] = biological target: T1, Histamine H3 receptor; test: Displacement of [3H]Nalpha-methylhistamine from recombinant human histamine H3 receptor stably expressed in HEK293 cells assessed as inhibition constant by competitive binding based radioligand depletion assay; assay type: cell-based

T1 sequence (Q9Y5N1 whole entry): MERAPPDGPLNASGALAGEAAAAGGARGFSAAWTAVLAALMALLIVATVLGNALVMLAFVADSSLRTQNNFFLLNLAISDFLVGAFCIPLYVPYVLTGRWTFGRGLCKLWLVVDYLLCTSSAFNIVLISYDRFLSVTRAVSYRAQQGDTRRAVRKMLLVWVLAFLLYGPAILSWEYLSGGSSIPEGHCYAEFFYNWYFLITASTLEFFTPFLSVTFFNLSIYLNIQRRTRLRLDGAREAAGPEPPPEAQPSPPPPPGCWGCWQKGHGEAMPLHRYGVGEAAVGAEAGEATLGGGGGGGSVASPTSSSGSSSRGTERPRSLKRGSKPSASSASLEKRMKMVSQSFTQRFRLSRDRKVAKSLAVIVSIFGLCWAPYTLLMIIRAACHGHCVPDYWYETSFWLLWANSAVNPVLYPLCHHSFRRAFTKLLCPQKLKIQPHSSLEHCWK

## N#Cc1ccc(-c2ccc(OCCCN3CCC(c4ccncc4)CC3)cc2)cc1
[1]
  Activity: Active
[2]
  Activity: Active
[3]
  Activity: Toxic
[4]
  Activity: Active
[5]
  Activity: 77.7%
[6]
  Activity: inactive
[7]
  Activity: Dose-Dependent Effect
[8]
  Activity: 63.5%
[9]
  Activity: 69.3%
[10]
  Activity: Active
[11]
  Activity: Toxic
[12]
  Activity: Active
[13]
  Activity: Active
[14]
  Activity: inactive
[15]
  Activity: Active
[16]
  Activity: Active
[17]
  Activity: Active
[18]
  Activity: Active
[19]
  Activity: inactive
[20]
  Activity: Active
[21]
  Activity: 50.4%
[22]
  Activity: 67.6%
[23]
  IC50: 215 nM
[24]
  Activity: inactive
[25]
  Activity: Active
[26]
  Activity: Toxic
[27]
  Activity: inactive
[28]
  Activity: Active
[29]
  Activity: Active
[30]
  Activity: Active
[31]
  Activity: Active
[32]
  Activity: inactive
[33]
  Activity: Toxic
[34]
  Activity: inactive
[35]
  Activity: inactive
[36]
  ED50: 21.97 mg/kg
[37]
  Activity: 66.6%

## Cc1cc(OCCN2CCOCC2)nn1-c1ccc2ccccc2c1
[7]
  Activity: Dose-Dependent Effect
[38]
  Activity: inactive
[39]
  Activity: inactive
[40]
  Activity: inactive

## c1ccc(Cc2ccc(OCCCN3CCCCC3)cc2)cc1
[41]
  Ki: 27.5 nM
